According to BindingDB's records for doi:10.1021/jm0600794 (University of Innsbruck, 2006):

Target: T1, Glucocorticoid receptor (Homo sapiens, UniProt P04150)
T1 sequence (P04150 whole entry): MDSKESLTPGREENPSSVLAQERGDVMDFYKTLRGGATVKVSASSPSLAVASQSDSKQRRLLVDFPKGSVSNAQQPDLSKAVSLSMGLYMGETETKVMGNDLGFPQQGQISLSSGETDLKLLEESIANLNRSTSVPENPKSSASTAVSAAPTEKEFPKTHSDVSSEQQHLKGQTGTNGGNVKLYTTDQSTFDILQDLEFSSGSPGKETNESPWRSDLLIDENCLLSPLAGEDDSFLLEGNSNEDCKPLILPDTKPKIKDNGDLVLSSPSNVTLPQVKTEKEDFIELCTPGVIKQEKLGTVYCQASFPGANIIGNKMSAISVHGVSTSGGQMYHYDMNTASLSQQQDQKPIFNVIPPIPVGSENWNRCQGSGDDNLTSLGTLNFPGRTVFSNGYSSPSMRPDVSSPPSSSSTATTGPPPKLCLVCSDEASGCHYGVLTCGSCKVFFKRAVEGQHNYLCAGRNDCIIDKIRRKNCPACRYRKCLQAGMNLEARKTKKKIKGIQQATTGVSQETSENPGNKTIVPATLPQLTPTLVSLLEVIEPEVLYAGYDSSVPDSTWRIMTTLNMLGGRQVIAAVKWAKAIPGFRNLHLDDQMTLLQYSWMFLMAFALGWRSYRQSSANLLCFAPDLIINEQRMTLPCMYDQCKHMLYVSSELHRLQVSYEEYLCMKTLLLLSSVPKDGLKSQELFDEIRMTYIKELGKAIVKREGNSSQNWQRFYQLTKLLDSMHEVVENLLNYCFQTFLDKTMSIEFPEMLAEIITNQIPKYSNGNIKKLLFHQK
Assay: Inhibition of GR-mediated transactivation of galactosidase reporter gene in HEK293 cells expressing 11betaHSD1
Procedure, shortened: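 HEK-293 cells transfected with pMMTV-LacZ, pCMV-LUC, GR, 11β-HSD1 and H6PDH plasmids. After 6 h, washed into steroid-free medium, then 24 h with 250 nM cortisone and graded inhibitor. β-Galactosidase normalized to luciferase, as % of steroid-only control. IC50 from four independent experiments, means ± SD.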

**Q.** With `CC(=O)OC1CC[C@]2(C)C3=C(C(=O)C[C@H]2C1(C)C)[C@]1(C)CCC(C(C)CCC(=O)O)[C@@]1(C)CC3=O` (stereo partly drawn) [4-((5R,10S,13R,14R)-3-acetoxy-4,4,10,13,14-pentamethyl-7,11-dioxo-2,3,4,5,6,7,10,11,12,13,14,15,16,17-tetradecahydro-1H-cyclopenta[a]phenanthren-17-yl)pentanoic acid] as the compound, how does the IC50 read?
**A.** The IC50 was 2090 nM.
